# Data published in PMC5902032 (European journal of medicinal chemistry, 2018).
# Read-outs that look alike come from different tables or passages of the source.
# Key:
# [1] = system: P. falciparum strain NF54 asexual blood stage parasites; assay: NF54 asexual blood stage Sybrgreen DNA replication assay; assay type: cell-based, Plasmodium falciparum; conditions: read-out: NF54 IC50, CQ-S strain, 72 h
# How it was run: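 Asexual NF54 parasites were seeded at 0.83% parasitaemia and 1.5% haematocrit in RPMI1640 with 10% human serum. Serial dilutions were made from DMSO stocks in medium (final DMSO 0.1%). Plates were incubated 72 h at 37 °C under 3% O2 and 4% CO2. Growth was read as SYBR Green fluorescence.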
# [2] = target: P. falciparum NF54-HGL gametocytes; assay: NF54-HGL gametocyte luciferase assay; assay type: cell-based, Plasmodium falciparum; conditions: read-out: GCT: NF54-HGL IC50
# How it was run: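 Gametocytes came from a flask inoculated with 1% asexual parasites at 5% haematocrit in RPMI1640 with 10% human serum. Asexual stages were cleared with 50 mM NAG on days 4–9. Mostly stage IV cells were Percoll-purified on day 11 and plated at 5000 per well (final DMSO 0.1%). After 72 h at 37 °C, 3% O2, 4% CO2, viability was read as ONE-Glo luminescence.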
# [3] = system: P. falciparum W2 (CQ-R) strain; assay: Antiplasmodial activity against W2 strain; assay type: cell-based, Plasmodium falciparum; conditions: read-out: W2 IC50
# [4] = system: P. falciparum D10 (CQ-S) strain; assay: Antiplasmodial activity against D10 strain; assay type: cell-based, Plasmodium falciparum; conditions: read-out: D10 IC50
# [5] = target: P. falciparum 3D7elo1-pfs16-CBG99 late-stage gametocytes; assay: Gametocytocidal luciferase-based assay, 3D7elo1-pfs16-CBG99; assay type: cell-based, Plasmodium falciparum; conditions: read-out: GCT: 3D7elo1-pfs16-CBG99 IC50, 72 h
# [6] = system: Langendorff-isolated rat hearts; assay: Cardiac mechanical function and ECG in Langendorff-isolated rat hearts; conditions: for Effect on left ventricular pressure (LVP): concentration-effect relationship; for Effect on coronary perfusion pressure (CPP): data not shown
# How it was run: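 Rats heparinised (5000 U/kg) with xylazine (4 mg/kg), decapitated. Hearts perfused retrogradely via aorta at 10 mL/min with Krebs-Henseleit (95% O2-5% CO2, pH 7.4, 37 °C), equilibrated ≥20 min before drug. LVP by intraventricular latex balloon (end-diastolic 10 mmHg), systolic minus diastolic. CPP by inflow-line transducer. Surface ECG at 1 kHz: RR, HR, PQ, QRS, QT, Bazett-corrected QTc.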
# [7] = system: late stages Plasmodium gametocytes; conditions: read-out: in vitro IC50 against late stages Plasmodium gametocytes; different published assays; cited from earlier work
# [8] = system: P. falciparum asexual and sexual stages; conditions: read-out: IC50 against P. falciparum asexual and sexual stages; cited from earlier work
# [9] = target: T1, PfPMT (Plasmodium falciparum, UniProt Q8IDQ9); assay: PfPMT radiochemical methyltransferase assay; assay type: biochemical; conditions: 100 μM
# T1 sequence (Q8IDQ9 1-266): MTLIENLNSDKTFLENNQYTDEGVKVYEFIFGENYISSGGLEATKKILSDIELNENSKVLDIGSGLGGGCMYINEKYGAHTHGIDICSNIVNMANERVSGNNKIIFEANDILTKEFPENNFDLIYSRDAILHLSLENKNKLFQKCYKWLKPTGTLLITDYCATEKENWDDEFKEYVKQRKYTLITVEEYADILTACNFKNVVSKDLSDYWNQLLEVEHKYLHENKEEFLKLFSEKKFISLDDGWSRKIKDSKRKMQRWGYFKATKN
# How it was run: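 Recombinant PfPMT was expressed in and purified from E. coli. Activity was measured radiochemically with 2 µg enzyme in 0.1 M Hepes-KOH pH 8.0, 2 mM Na2EDTA, 10% glycerol and 5% DMSO. The reaction contained 30 µM SAM (including 100 nCi [methyl-14C]SAM) and 55 µM phosphoethanolamine. Inhibitors were screened at 100 µM; values are mean ± SD, n = 3.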
# [10] = system: male and female NF54 gametes; conditions: cited from earlier work
# [11] = target: Cav1.2 channels (Rattus norvegicus, UniProt P22002); assay: Whole-cell patch-clamp of IBa1.2 in single rat tail artery myocytes; assay type: cell-based; conditions: 30 μM
# How it was run: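 Rat tail artery myocytes were isolated enzymatically (collagenase, 37 °C, 40–45 min), kept at 4 °C and used within two days. Whole-cell patch-clamp was run at 20–22 °C. The external solution held 5 mM Ba2+ and 30 mM TEA; the pipette solution was Cs+-based (pCa 8.4, pH 7.4). IBa was evoked by 250-ms pulses to 0 mV from −50 mV at 0.067 Hz, with recording once current had stabilised.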
# [12] = system: P. berghei liver stages; assay: P. berghei liver-stage analysis in mouse primary hepatocytes; assay type: cell-based, Plasmodium berghei
# How it was run: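 Mouse primary hepatocytes were infected with 20'000 mCherry-expressing P. berghei ANKA sporozoites. From 2 h post-infection, cells received a range of test compound concentrations or a matching DMSO control, with medium and drug renewed at 24 h. At 48 h, parasite number and size in unfixed cells were measured by automated microscopy (n = 4, SD). Groups were compared by one-way ANOVA with Dunnett's test.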
# Cav1.2 channels, sequence (P22002 whole entry): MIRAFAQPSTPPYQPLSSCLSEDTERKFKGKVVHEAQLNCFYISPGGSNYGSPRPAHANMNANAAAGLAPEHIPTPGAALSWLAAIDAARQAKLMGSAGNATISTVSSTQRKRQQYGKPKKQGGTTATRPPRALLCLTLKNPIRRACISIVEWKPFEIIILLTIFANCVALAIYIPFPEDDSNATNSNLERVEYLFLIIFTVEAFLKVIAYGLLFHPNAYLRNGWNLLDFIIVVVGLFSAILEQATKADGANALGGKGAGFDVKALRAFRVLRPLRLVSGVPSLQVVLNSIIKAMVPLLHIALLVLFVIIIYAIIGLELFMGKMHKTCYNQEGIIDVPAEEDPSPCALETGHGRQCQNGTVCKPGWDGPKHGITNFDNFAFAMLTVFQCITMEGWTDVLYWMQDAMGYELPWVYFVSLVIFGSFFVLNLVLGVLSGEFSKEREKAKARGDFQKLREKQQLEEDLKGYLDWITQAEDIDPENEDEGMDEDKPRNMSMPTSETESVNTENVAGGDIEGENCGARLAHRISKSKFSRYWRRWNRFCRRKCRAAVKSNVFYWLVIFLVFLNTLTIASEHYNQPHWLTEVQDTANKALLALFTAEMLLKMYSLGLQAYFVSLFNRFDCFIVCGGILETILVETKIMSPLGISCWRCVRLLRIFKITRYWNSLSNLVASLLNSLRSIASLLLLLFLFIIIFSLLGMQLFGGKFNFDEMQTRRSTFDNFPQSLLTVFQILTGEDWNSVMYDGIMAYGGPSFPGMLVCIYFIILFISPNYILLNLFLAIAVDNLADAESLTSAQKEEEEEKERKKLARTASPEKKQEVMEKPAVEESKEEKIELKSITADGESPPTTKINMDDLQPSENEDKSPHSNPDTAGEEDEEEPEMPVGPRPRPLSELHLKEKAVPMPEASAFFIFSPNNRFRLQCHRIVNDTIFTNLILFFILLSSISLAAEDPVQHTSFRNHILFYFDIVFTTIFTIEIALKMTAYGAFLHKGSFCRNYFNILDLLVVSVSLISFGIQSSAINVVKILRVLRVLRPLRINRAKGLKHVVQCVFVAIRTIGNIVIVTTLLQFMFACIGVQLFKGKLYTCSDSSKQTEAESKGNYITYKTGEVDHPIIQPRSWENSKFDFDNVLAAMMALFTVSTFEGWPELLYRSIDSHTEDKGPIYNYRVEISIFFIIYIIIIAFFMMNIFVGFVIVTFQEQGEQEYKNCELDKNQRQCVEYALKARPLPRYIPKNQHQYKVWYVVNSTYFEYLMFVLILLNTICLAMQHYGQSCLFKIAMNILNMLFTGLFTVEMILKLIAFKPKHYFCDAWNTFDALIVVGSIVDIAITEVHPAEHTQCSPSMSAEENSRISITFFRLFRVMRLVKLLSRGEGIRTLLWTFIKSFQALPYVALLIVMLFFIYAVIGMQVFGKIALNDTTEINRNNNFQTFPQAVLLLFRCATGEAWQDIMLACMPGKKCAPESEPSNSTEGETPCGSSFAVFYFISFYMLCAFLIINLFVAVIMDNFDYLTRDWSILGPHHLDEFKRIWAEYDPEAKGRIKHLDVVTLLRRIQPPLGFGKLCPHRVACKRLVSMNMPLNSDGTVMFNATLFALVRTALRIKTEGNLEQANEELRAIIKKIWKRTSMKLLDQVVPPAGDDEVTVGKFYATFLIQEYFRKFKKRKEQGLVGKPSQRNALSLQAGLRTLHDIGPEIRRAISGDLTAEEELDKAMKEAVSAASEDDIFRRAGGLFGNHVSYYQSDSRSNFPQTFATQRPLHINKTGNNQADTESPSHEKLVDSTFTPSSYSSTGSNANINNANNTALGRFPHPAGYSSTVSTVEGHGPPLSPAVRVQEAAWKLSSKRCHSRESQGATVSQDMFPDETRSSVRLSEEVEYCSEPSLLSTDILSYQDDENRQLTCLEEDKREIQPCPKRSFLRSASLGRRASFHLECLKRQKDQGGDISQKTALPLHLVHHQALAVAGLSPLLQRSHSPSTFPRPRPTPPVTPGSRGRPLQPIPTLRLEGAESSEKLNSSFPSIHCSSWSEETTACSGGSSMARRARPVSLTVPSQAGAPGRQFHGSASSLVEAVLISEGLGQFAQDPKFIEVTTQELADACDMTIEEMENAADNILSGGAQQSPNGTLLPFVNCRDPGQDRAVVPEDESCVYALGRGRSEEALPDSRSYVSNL
# Cav1.2 channels, sequence (P54290 25-944 partner limits assumed): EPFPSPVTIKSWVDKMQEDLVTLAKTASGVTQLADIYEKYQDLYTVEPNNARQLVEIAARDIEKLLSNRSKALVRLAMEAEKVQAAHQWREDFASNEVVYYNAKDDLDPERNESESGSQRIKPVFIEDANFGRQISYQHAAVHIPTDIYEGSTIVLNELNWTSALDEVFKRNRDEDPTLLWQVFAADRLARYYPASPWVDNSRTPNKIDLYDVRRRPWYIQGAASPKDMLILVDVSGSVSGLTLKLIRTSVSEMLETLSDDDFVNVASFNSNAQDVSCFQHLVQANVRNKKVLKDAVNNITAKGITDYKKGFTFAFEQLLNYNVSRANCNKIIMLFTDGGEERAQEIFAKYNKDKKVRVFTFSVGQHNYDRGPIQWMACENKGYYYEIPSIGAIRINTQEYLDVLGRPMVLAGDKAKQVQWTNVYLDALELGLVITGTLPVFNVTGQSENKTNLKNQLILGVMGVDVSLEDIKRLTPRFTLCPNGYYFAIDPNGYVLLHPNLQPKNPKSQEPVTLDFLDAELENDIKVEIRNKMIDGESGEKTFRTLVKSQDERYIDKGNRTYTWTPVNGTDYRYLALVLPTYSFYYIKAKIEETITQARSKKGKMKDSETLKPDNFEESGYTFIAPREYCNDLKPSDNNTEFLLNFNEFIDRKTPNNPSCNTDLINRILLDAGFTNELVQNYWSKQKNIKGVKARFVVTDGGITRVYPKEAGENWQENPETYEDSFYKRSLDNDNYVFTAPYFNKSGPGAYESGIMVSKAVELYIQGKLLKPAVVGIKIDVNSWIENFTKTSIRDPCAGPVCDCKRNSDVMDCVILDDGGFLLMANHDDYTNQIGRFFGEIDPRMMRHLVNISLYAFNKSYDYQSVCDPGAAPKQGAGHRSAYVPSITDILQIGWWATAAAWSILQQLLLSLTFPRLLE
# Cav1.2 channels, sequence (P54290 945-1091 partner limits assumed): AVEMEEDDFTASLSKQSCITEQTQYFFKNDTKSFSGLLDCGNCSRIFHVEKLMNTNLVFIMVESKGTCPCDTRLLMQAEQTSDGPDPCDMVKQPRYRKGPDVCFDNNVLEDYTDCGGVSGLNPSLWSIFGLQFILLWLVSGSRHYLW
# Cav1.2 channels, sequence (P54287 whole entry partner): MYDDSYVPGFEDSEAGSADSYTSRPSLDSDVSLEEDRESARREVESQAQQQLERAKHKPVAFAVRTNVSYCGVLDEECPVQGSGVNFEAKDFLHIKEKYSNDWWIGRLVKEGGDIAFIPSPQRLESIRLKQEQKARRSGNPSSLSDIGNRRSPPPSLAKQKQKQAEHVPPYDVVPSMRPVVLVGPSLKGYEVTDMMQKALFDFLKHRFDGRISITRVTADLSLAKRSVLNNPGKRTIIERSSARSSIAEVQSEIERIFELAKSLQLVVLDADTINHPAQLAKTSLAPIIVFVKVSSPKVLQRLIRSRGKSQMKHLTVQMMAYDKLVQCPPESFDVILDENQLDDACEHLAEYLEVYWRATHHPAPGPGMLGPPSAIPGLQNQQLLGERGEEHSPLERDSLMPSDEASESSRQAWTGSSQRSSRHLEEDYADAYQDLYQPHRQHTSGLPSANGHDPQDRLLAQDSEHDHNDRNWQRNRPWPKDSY
compound,measurement,setting,value
1-(5-Bromobenzothiophen-2-yl)-N-(piperidin-4-ylmethyl)methanamine [Compound 32],IC50,[1],730 nM
same,IC50,"[2]; gametocytes predominantly stage IV, 72 h, luminescence",53 nM
same,IC50,"[3]; CQ-R strain, 72 h, pLDH",1500 nM
same,IC50,"[4]; CQ-S strain, 72 h, pLDH",1000 nM
same,IC50,"[5]; late-stage gametocytes (stage IV–V), luciferase",1400 nM
"CCN(CC)CCCC(C)Nc1ccnc2cc(Cl)ccc12 (stereo not shown) [Chloroquine, reference compound]",IC50,"[3]; Plasmodium falciparum, W2, 72 h",310 nM
same,IC50,"[4]; Plasmodium falciparum, D10, 72 h",26 nM
"Clc1cc(Br)ccc1-c1ccc(CNCC2CCNCC2)o1 [Compound 1, 1-(5-(4-Bromo-2-chlorophenyl)furan-2-yl)-N-(piperidin-4-ylmethyl)methanamine]",Sinus arrhythmia,[6],3 out of 4
same,Effect on left ventricular pressure (LVP),[6],reduced left ventricular pressure (LVP) in a concentration-dependent manner
same,Effect on coronary perfusion pressure (CPP),[6],leaving unaltered coronary perfusion pressure
same,IC50,[7],< 1000 nM
same,IC50,[8],< 1000 nM
same,Inhibitory activity against PfPMT,[9],weak activity
same,Activity on male and female NF54 gametes,[10],activity on both male and female NF54 gametes
"CN(C)CCCNCc1ccc(-c2ccc(F)c(Cl)c2)o1 [Compound 2, N-[(5-(3-chloro-4-fluorophenyl)furan-2-yl)methyl]-N′,N′-dimethylpropane-1,3-diamine, reference compound]",IC50,[7],< 1000 nM
"N#Cc1ccc(-c2ccc(CNCC3CCNCC3)o2)cc1 [Compound 24, 1-(5-(4-Cyanophenyl)furan-2-yl)-N-(piperidin-4-3ylmethyl)methanamine]",Inhibitory activity against PfPMT,[9],weak activity
"Clc1ccc(-c2ccc(CNCC3CCNCC3)o2)c(-c2ccccc2)c1 [Compound 25, 1-(5-(2-Phenyl-4-chlorophenyl)furan-2-yl)-N-(piperidin-4-ylmethyl)methanamine]",Effect on IBa1.2 current,[11],blocked the current
same,Effect on left ventricular pressure (LVP),[6],reduced left ventricular pressure (LVP) in a concentration-dependent manner
same,Effect on coronary perfusion pressure (CPP),[6],leaving unaltered coronary perfusion pressure
same,Parasite sizes,"[12]; 48 hpi, mouse primary hepatocytes, different concentrations",Neither parasite numbers (Figure 2A) nor parasite sizes (Figure 2B) were significantly influenced
same,Parasite numbers per well,"[12]; 48 h, mouse primary hepatocytes, different concentrations",no liver stage activity
same,Detached cell formation,[12]; detached cells at 65 hpi vs 48 h number,Neither concentration tested significantly inhibited detached cell formation
"C[N+](C)(CCCNCc1ccc(-c2ccc(Cl)cc2Br)o1)Cc1ccccc1.[Cl-] [Compound 48, N-Benzyl-3-[(5-(4-chloro-2-bromophenyl)furan-2-yl-methyl)amino]-N,N-dimethylpropan-1-ammonium chloride]",Inhibitory activity against PfPMT,[9],weak activity
"CC[C@H](C)[C@H](NC(=O)[C@H]([C@@H](C)CC)N(C)C(C)=O)C(=O)N[C@H](C(=O)N[C@@H](CC(C)C)C(=O)[C@@]1(C)CO1)[C@@H](C)O [Epoxomycin, reference compound]",IC50,"[2]; Plasmodium falciparum, NF54, 72 h",0.7 nM
same,IC50,[5]; Plasmodium falciparum,7 nM
